Substrate in series [1]: N#CCC(=O)NC(Cc1ccccc1)C(=O)NC(Cc1ccccc1)C(=O)O
Description: Michaelis-Menten constant determined for Neutral endopeptidase (NEP). An outline of the steps:
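Recombinant human NEP from CHO cells (>99% pure), 0.5 μM in 50 mM HEPES pH 7.4 with 10% p-dioxane, incubated at 25 °C with inactivator at 0.5–7.5 μM final. Aliquots diluted 1:100 into DAGNPG assay solution (50 mM Tris pH 7.4, 37 °C), fluorescence read at ex 342/em 562 nm. Pseudo-first-order kobs plotted double-reciprocally against inactivator concentration to give kinact and Km.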

Substrate in series [2]: N#CCC(=O)CC(Cc1ccccc1)C(=O)NC(Cc1ccccc1)C(=O)O
Substrate in series [3]: N#CCC(=O)NC(Cc1ccccc1)C(=O)NC(Cc1ccccc1)C(=O)O
Kind of series: Michaelis-Menten constant determined for Angiotensin I converting enzyme.

B1: Neprilysin (Homo sapiens), P08473 (protein)
chain: MGKSESQMDITDINTPKPKKKQRWTPLEISLSVLVLLLTIIAVTMIALYATYDDGICKSSDCIKSAARLIQNMDATTEPCTDFFKYACGGWLKRNVIPETSSRYGNFDILRDELEVVLKDVLQEPKTEDIVAVQKAKALYRSCINESAIDSRGGEPLLKLLPDIYGWPVATENWEQKYGASWTAEKAIAQLNSKYGKKVLINLFVGTDDKNSVNHVIHIDQPRLGLPSRDYYECTGIYKEACTAYVDFMISVARLIRQEERLPIDENQLALEMNKVMELEKEIANATAKPEDRNDPMLLYNKMTLAQIQNNFSLEINGKPFSWLNFTNEIMSTVNISITNEEDVVVYAPEYLTKLKPILTKYSARDLQNLMSWRFIMDLVSSLSRTYKESRNAFRKALYGTTSETATWRRCANYVNGNMENAVGRLYVEAAFAGESKHVVEDLIAQIREVFIQTLDDLTWMDAETKKRAEEKALAIKERIGYPDDIVSNDNKLNNEYLELNYKEDEYFENIIQNLKFSQSKQLKKLREKVDKDEWISGAAVVNAFYSSGRNQIVFPAGILQPPFFSAQQSNSLNYGGIGMVIGHEITHGFDDNGRNFNKDGDLVDWWTQQSASNFKEQSQCMVYQYGNFSWDLAGGQHLNGINTLGENIADNGGLGQAYRAYQNYIKKNGEEKLLPGLDLNHKQLFFLNFAQVWCGTYRPEYAVNSIKTDVHSPGNFRIIGTLQNSAEFSEAFHCRKNSYMNPEKKCRVW
With B1, the results for the Km in series [1] and in series [2] were 2.38 mM and 5.1 mM, respectively.

B2: Angiotensin-converting enzyme (Rattus norvegicus), P47820 (protein)
chain: MGAASGQRGRWPLSPPLLMLSLLLLLLLPPSPAPALDPGLQPGNFSADEAGAQLFADSYNSSAEVVMFQSTAASWAHDTNITEENARLQEEAALINQEFAEVWGKKAKELYESIWQNFTDQKLRRIIGSVQTLGPANLPLTQRLQYNSLLSNMSRIYSTGKVCFPNKTATCWSLDPELTNILASSRNYAKVLFAWEGWHDAVGIPLRPLYQDFTALSNEAYRQDGFSDTGAYWRSWYESPSFEESLEHLYHQVEPLYLNLHAFVRRALHRRYGDKYINLRGPIPAHLLGDMWAQSWENIYDMVVPFPDKPNLDVTSTMVQKGWNATHMFRVAEEFFTSLGLSPMPPEFWAESMLEKPADGREVVCHASAWDFYNRKDFRIKQCTRVTMDQLSTVHHEMGHVQYYLQYKDLHVSLRRGANPGFHEAIGDVLALSVSTPAHLHKIGLLDRVANDIESDINYLLKMALEKIAFLPFGYLVDQWRWGVFSGRTPPSRYNYDWWYLRTKYQGICPPVARNETHFDAGAKFHIPSVTPYIRYFVSFVLQFQFHQALCKEAGHQGPLHQCDIYQSTKAGAKLQQVLQAGCSRPWQEVLKDLVGSDALDASALMEYFQPVSQWLQEQNQRNGEVLGWPEYQWRPPLPDNYPEGIDLETDEAKANRFVEEYDRTAKVLWNEYAEANWHYNTNITIEGSKILLQKNKEVSNHTLKYGTWAKTFDVSNFQNSTIKRIIKKVQNVDRAVLPPNELEEYNQILLDMETTYSVANVCYTNGTCLSLEPDLTNIMATSRKYEELLWVWKSWRDKVGRAILPFFPKYVDFSNKIAKLNGYSDAGDSWRSSYESDDLEQDLEKLYQELQPLYLNLHAYVRRSLHRHYGSEYINLDGPIPAHLLGNMWAQTWSNIYDLVAPFPSAPSIDATEAMIKQGWTPRRIFKEADNFFTSLGLLPVPPEFWNKSMLEKPTDGREVVCHASAWDFYNGKDFRIKQCTSVNMEELVIAHHEMGHIQYFMQYKDLPVTFREGANPGFHEAIGDVLALSVSTPKHLHSLNLLSSEGSGYEHDINFLMKMALDKIAFIPFSYLIDQWRWRVFDGSITKENYNQEWWSLRLKYQGLCPPVPRSQGDFDPGSKFHVPANVPYIRYFISFIIQFQFHEALCRAAGHTGPLYKCDIYQSKEAGKLLADAMKLGYSKQWPEAMKIITGQPNMSASAIMNYFKPLTEWLVTENRRHGETLGWPEYTWTPNTARAEGSLPESSRVNFLGMYLEPQQARVGQWVLLFLGVALLVATVGLAHRLYNIHNHHSLRRPHRGPQFGSEVELRHS
With B2, in series [3], the Km came to 10.5 mM.

These data come from ChEMBL document CHEMBL1126768, “A mechanism-based inactivation study of neutral endopeptidase 24.11” (J Med Chem, 1993).
